Several values for one entry are separate records, joined by “and”; a condition that tells them apart may be missing. Identical values can stand only once.
Experiments:
[1] = molecular target: S1P1 receptors in HCtAECs (Homo sapiens, UniProt P21453); test: cAMP assay; type: cell-based
In short: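 HCtAECs seeded at 2 × 10^4 per well and kept overnight. Test compound diluted in HBSS (pH 7.2) containing 5 mM HEPES (pH 7.5), 0.1% fatty-acid-free BSA and 0.5 mM IBMX. Cells stimulated with 1 μM forskolin plus compound for 20 min at 37°C. Lysis in HEPES/CaCl2/Triton X-100 buffer; cAMP measured with a LANCE cAMP kit. Duplicates.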

[2] = molecular target: S1P1 receptors expressed on HCtAEC (Homo sapiens, UniProt P21453); test: S1P1 receptor internalization assay; type: cell-based; settings: mean ± SEM, n = 5
S1P1 receptors expressed on HCtAEC, sequence (P21453 whole entry): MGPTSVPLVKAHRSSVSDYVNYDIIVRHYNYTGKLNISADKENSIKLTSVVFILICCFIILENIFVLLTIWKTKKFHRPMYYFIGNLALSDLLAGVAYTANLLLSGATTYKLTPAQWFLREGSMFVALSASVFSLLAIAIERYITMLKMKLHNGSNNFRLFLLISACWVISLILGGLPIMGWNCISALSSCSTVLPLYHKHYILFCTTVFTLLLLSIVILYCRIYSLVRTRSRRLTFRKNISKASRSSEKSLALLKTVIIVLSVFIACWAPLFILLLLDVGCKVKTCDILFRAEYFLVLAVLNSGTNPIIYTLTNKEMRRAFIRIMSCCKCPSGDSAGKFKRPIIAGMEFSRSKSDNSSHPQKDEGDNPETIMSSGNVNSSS
In short: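 HCtAECs (10^5 per well) seeded overnight, then exposed for 1 h at 37°C to test compound diluted in serum-free defined medium. Cells washed in ice-cold PBS and detached with Accutase. Staining with mouse anti-S1P1 (30 min on ice), then PE anti-mouse IgG; IgG2b isotype control; dead cells excluded by 7-AAD or SYTOX Blue. Isotype-subtracted geoMFI normalized to vehicle, expressed as % of control.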

[3] = test system: HCtAEC monolayer; test: Permeability assay; type: cell-based, human; settings: for effect on the ASP4058‐mediated inhibition of endothelial permeability: ASP4058 100 nM, TASP0277308 pretreated 1 h, EHop‐016 30 min
In short: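 HCtAECs (10^5 per well) grown overnight on collagen-coated Transwell inserts (0.4 μm pore) in growth medium, then overnight in serum-free defined medium. Compound or vehicle (0.1% DMSO) added to both compartments for 1 h. 250 μg·mL−1 FITC-dextran (2000 kDa) then added to the upper compartment; diffusion into the lower compartment read after 1 h (ex 490/em 520 nm). Antagonist pretreatment 1 h or Rac inhibitor 30 min, before 100 nM agonist. Duplicates, 37°C.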

[4] = test system: THP‐1 cells across HCtAEC monolayer; test: Trans‐endothelial migration assay; type: cell-based, human; settings: MCP‐1 100 ng·mL^−1, 3 h
In short: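 HCtAECs (10^5 per well) grown overnight on Transwell inserts (5.0 μm pore) in growth medium. Compound in serum-free defined medium, or vehicle (0.1% DMSO), added to both compartments. At the same time, THP-1 cells (5 × 10^5) added above and MCP-1 (100 ng·mL−1) below. After 3 h at 37°C, migrated cells quantified by ATP luminescence. Antagonist co-added with 100 nM agonist; duplicates.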

[5] = test system: THP‐1 cells; test: Chemotaxis assay; type: cell-based, human; settings: 100 nM ASP4058, MCP‐1 10 ng·mL^−1, 3 h
In short: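 Migrated-cell Transwell assay (5.0 μm pore) without an endothelial layer. Test compound diluted in RPMI 1640 with 0.1% fatty-acid-free BSA; compound or vehicle (0.1% DMSO) added to both compartments. THP-1 cells (5 × 10^5 per well) added to the upper and MCP-1 (10 ng·mL−1) to the lower compartment simultaneously. After 3 h at 37°C, migrated cells quantified by ATP-based luminescence; duplicates.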

[6] = test system: IA walls at ACA‐OA bifurcation; test: In vivo vascular permeability assay; design: species or system Sprague–Dawley rats; settings: day 7, BAPN
In short: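 Rats after IA induction, with 3-aminopropionitrile to facilitate formation, dosed p.o. once daily from just after surgery; vehicle 0.5% methylcellulose. On day 7, under deep anaesthesia, Evans blue (45 mg·kg−1) injected intra-arterially via the right common carotid (proximal side clamped), then 4% paraformaldehyde perfusion. Age-matched Sprague–Dawley rats served as controls. Frozen sections imaged confocally (ex 620/em 680 nm); stained area thresholded, particles >4 pixel square counted.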

[7] = test system: intracranial aneurysm (IA); test: Rat IA model, histological analysis of induced IAs; type: in vivo, Sprague–Dawley rats; settings: for growth (size) of induced IAs: KRP‐203 0.01 and BAF312 0.3 mg·kg^−1 daily
In short: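 IA induced at the right ACA-OA bifurcation, contralateral to carotid ligation. Rats randomized and given test compound p.o. (suspended in 0.5% methylcellulose) throughout. Specimens prepared at 12 weeks; 5 μm sections immunostained. Aneurysm size and infiltrating macrophage number assessed.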

[8] = Systemic blood pressure; type: in vivo, Sprague–Dawley rats; settings: rats
In short: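 Oral dosing after IA induction, vehicle 0.5% methylcellulose. Blood pressure measured in conscious rats by tail-cuff, without anaesthesia. Systolic, mean and diastolic values each taken as the mean of at least three measurements.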

[9] = test system: lymphocytes / monocytes in peripheral blood; test: Peripheral blood lymphocyte and monocyte count in rat IA model; type: in vivo, Sprague–Dawley rats; settings: rats
In short: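 Oral dosing after IA induction. Agonist suspended in 0.5% methylcellulose; antagonist suspended in 5% arabic gum and given twice daily. Peripheral lymphocyte and monocyte counts taken after the dosing period (4 weeks for the antagonist).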

[10] = Plasma concentration of ASP4058 in rat aneurysm model; type: in vivo, rats
In short: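 Rats dosed orally at 0.01 mg·kg−1 for 12 weeks. Plasma collected just before and 1, 2, 4, 8 and 24 h after the last dose. Plasma separated by centrifugation and stored at −20°C or lower. Samples prepared by protein precipitation and quantified by HPLC–tandem mass spectrometry.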

[11] = test system: intracranial aneurysm (IA); test: Non‐human primate model of IAs; type: in vivo; settings: Macaca fascicularis, 0.1 mg·kg^−1 once daily, 52 weeks, n = 3
In short: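 Female Macaca fascicularis (11 years old, 3.4 kg average), held under a 12 h light–dark cycle. IAs induced by two-step surgery at a 2 week interval. Test compound given once daily. At 52 weeks, five intracranial bifurcation sites per animal examined for IA formation, scored as breakage of the lamina elastica.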

[12] = test system: hS1P1; settings: S1P2, S1P3, S1P4 versus S1P1/S1P5; ref Yamamoto et al., 2014; cited from earlier work
[13] = rats, oral, 14 days at 0.1 mg·kg^−1; ref Yamamoto et al., 2014; cited from earlier work
[14] = p.o., 12 weeks after IA induction
[15] = KRP‐203 0.01 or BAF312 0.3 mg·kg^−1, 4 weeks after IA induction
[16] = rats, TASP0277308 100 or 300 mg·kg^−1 p.o. twice daily, 4 weeks, BAPN
[17] = TASP0277308 100 or 300 mg·kg^−1 p.o. twice daily, 4 weeks

S1P1 receptors in HCtAECs, sequence (P21453 whole entry): as above

C[C@H](Oc1ccc(-c2nc(-c3ccc4[nH]cnc4c3)no2)cc1C(F)(F)F)C(F)(F)F.Cl [ASP4058, 5‐{5‐[3‐(trifluoromethyl)‐4‐{[(2S)‐1,1,1‐trifluoropropan‐2‐yl]oxy}phenyl]‐1,2,4‐oxadiazol‐3‐yl}‐1H–benzimidazole hydrochloride]
IC50 [1]: 2.1 nM | S1P1 receptor expression level on HCtAECs (surface, δ geoMFI) ([2]; 100 nM ASP4058, 1 h): 86 ± 14 % of control | S1P1 receptor expression level on HCtAECs (surface, δ geoMFI) ([2]; 1000 nM ASP4058, 1 h): 23 ± 4.3 % of control | leakage of FITC‐dextran (2000 kDa) across the endothelial monolayer ([3]; 10 nM ASP4058, 1 h treatment, 1 h diffusion, concentration‐dependent): statistically significant inhibition | MCP‐1‐induced trans‐endothelial migration of THP‐1 cells [4]: concentration‐dependently inhibited | MCP‐1‐dependent migration (chemotaxis) of THP‐1 cells without HCtAEC monolayer [5]: failed to inhibit | Evans blue leakage (stained area) at the ACA‐OA bifurcation after IA induction ([6]; rats, 0.1 mg·kg^−1 p.o. once daily): almost complete suppression | Evans blue leakage (stained area) at the ACA‐OA bifurcation after IA induction ([6]; rats, 0.01, 0.1 mg·kg^−1 p.o. once daily): dose‐dependently ameliorated | IA development measured by the size of the IA induced ([7]; rat model, p.o. during entire period of IA induction, 12 weeks): dose‐dependently suppressed IA development | incidence of IAs ([7]; rat model, p.o. during whole period, 12 weeks): did not affect the incidence | dose at which the suppressive effect on the size of the IA was observed ([7]; rat model, p.o., 12 weeks): 0.01 mg/kg | macrophage infiltration in the lesion ([7]; rat model, p.o., 12 weeks after induction): inhibited the macrophage infiltration | expression of MCP‐1 in the IA lesion ([7]; rats, ASP4058 0.03 mg·kg^−1, immunostaining): almost completely suppressed | IA‐associated degenerative change of the media (thinning of smooth muscle layer) ([7]; rats, ASP4058 0.03 mg·kg^−1, α‐SMA staining, 12 weeks): ameliorated the IA‐associated degenerative change of the media | enlargement of pre‐existing aneurysm ([7]; rats, ASP4058 0.1 mg·kg^−1 once daily started 1 week after IA induction, examined at 7 weeks, BAPN): significantly inhibited the enlargement | blood pressure ([8]; ASP4058 0.1 mg·kg^−1 started 1 week after induction, measured at 7 weeks): without affecting the blood pressure | systemic blood pressure ([8]; ASP4058 p.o. for 12 weeks after IA induction): without significantly influencing | peripheral lymphocyte number ([9]; ASP4058 0.01 mg·kg^−1 p.o., 12 weeks): did not decrease | monocyte count in peripheral blood ([9]; ASP4058 p.o., 12 weeks after IA induction): without significantly influencing | dose at which the decrease in lymphocyte count reached a plateau [9, 14]: 0.1 mg/kg | dose suppressing the lymphocyte number in peripheral blood [9, 14]: higher than 0.03 mg·kg^−1 | Plasma concentration, 4 h ([10]; 0.01 mg·kg^−1, 12 weeks, 4 h after last administration, mean ± SEM, n = 3): 8.8 ± 1.6 nM | Plasma concentration, 24 h ([10]; 0.01 mg·kg^−1, 12 weeks, 24 h after last administration, mean ± SEM, n = 3): 4.5 ± 0.6 nM | Plasma concentration, Pre ([10]; 0.01 mg·kg^−1, 12 weeks, just before last administration, mean ± SEM, n = 3): 5.4 nM and 5.4 ± 0.7 nM | concentration at 1 h ([10]; plasma, oral, 0.01 mg·kg^−1): 6.3 ± 0.9 nM | concentration at 2 h ([10]; plasma, oral, 0.01 mg·kg^−1): 4.9 ± 1.6 nM | concentration at 4 h ([10]; plasma, oral, 0.01 mg·kg^−1): 8.8 nM | concentration at 8 h ([10]; plasma, oral, 0.01 mg·kg^−1): 7.9 ± 1.4 nM | concentration at 24 h ([10]; plasma, oral, 0.01 mg·kg^−1): 4.5 nM | IA formation compared with the vehicle‐treated group [11]: tended to be suppressed | potency for other S1P receptor subtypes relative to S1P1 and S1P5 (times less) [12]: at least 100 times | plasma concentration at the maximum [13]: 16.4 ± 0.463 ng/mL | plasma concentration at the maximum (equivalent) [13]: 37.1 ± 1.05 nM

CCc1cc(/C(C)=N/OCc2ccc(C3CCCCC3)c(C(F)(F)F)c2)ccc1CN1CC(C(=O)O)C1 [BAF312, 1‐{4‐[(1E)‐N‐{[4‐cyclohexyl‐3‐(trifluoomethyl)benzyl]oxy}ethanimidoyl]‐2‐ethylbenzyl}azetidine‐3‐carboxylic acid, reference compound]
growth (size) of induced IAs ([7]; rats, 4 weeks, BAPN): significantly suppressed the growth | systemic blood pressure [8, 15]: without influencing

CCn1c2ccccc2c2cc(Nc3ccnc(NCCCN4CCOCC4)n3)ccc21 [EHop‐016]
effect on the ASP4058‐mediated inhibition of endothelial permeability [3]: ameliorated the effect of ASP4058 on permeability

Cl.NC(CO)(CO)CCc1ccc(Sc2cccc(OCc3ccccc3)c2)cc1Cl [KRP‐203, 2‐amino‐2‐[2‐(4‐{[3‐(benzyloxy)phenyl]sulfanyl}‐2‐chlorophenyl)ethyl]propane‐1,3‐diol hydrochloride, reference compound]
growth (size) of induced IAs ([7]; rats, 4 weeks, BAPN): significantly suppressed the growth | systemic blood pressure [8, 15]: without influencing

CCn1c(Oc2cccc(N3CCN(C)CC3)c2)nnc1[C@@H](C)NS(=O)(=O)c1ccc(Cl)c(Cl)c1 [TASP0277308, 3,4‐dichloro‐N‐[(1R)‐1‐{4‐ethyl‐5‐[3‐(4‐methylpiperazin‐1‐yl)phenoxy]‐4H‐1,2,4‐triazol‐3‐yl}ethyl]benzenesulfonamide, reference compound]
effect on the ASP4058‐mediated inhibition of endothelial permeability [3]: reversed | macrophage infiltration in IA lesions [7, 16]: did not suppress | size of the IA [7, 16]: did not suppress either the macrophage infiltration in IA lesions or reduce the size | systemic blood pressure [8, 17]: without influencing | peripheral lymphocyte count [9, 17]: potently decreased | peripheral monocyte count [9, 17]: without influencing

CCCCCCCCc1ccc(CCC(N)(CO)CO)cc1.Cl [fingolimod, 2‐amino‐2‐[2‐(4‐octylphenyl)ethyl]propane‐1,3‐diol hydrochloride, reference compound]
size of IAs induced ([7]; rats, fingolimod daily during whole period, 4 weeks, BAPN): significantly exacerbated the IA size | systemic blood pressure ([8]; fingolimod for 4 weeks after IA induction): without influencing

Reference: article PMC5466536 (British Journal of Pharmacology, 2017)
